In assay [1] the target is T1, Nitric oxide synthase, inducible (Mus musculus) (UniProt P29477).
T1 sequence (whole entry): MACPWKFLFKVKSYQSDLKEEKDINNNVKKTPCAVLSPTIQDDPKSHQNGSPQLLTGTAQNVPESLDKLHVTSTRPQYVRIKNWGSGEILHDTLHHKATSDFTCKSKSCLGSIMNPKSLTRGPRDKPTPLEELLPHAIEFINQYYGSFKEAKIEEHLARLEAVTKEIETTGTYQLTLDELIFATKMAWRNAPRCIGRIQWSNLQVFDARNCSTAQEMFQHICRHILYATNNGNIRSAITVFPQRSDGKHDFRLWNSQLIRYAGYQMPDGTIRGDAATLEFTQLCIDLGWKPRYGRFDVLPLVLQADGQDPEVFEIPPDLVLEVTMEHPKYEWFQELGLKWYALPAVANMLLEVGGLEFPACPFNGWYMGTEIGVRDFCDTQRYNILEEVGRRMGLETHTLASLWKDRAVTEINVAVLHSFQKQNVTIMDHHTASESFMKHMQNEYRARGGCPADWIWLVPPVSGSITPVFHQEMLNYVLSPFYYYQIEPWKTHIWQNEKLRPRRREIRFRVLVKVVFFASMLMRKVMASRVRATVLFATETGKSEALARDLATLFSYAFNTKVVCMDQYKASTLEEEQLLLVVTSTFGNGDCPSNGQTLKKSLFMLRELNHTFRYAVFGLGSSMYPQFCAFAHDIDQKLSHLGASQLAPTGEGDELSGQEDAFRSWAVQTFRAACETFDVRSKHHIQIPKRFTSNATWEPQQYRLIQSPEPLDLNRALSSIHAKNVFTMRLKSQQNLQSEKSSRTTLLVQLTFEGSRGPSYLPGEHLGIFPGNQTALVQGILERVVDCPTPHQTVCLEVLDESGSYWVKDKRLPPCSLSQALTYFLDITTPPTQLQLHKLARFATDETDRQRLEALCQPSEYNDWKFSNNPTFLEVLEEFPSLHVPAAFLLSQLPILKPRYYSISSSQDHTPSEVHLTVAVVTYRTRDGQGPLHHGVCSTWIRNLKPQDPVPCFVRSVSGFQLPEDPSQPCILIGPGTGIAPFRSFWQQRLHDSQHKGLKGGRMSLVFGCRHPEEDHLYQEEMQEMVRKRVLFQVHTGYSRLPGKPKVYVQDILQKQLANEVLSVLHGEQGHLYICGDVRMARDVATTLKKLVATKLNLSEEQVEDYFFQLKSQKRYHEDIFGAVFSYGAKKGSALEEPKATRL
Briefly: Nitric oxide (NO) formation during oxidation of NADPH and O2, catalyzed by NOS II detected spectrophotometrically using hemoglobin assay. Type of assay: functional. Summed up:
(§1)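 Purified recombinant NOS II (E. coli) at 20-30 nM was run at 37 °C in 50 mM HEPES pH 7.4 with 1 mM NADPH, 100 μM BH4, 5 mM DTT, 100 U/mL SOD, 100 U/mL catalase, 12-15 μM oxyhemoglobin and 500 μM substrate, against a buffer reference. The initial rate was followed at 401 nm (ε 34 mM⁻¹ cm⁻¹), or at 577 nm for strongly absorbing compounds (ε 14.5). Values are means ± SD of three to eight experiments.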

Assay [2] deals with T2, Nitric oxide synthase 3 (Mus musculus) (UniProt P70313).
T2 sequence (whole entry): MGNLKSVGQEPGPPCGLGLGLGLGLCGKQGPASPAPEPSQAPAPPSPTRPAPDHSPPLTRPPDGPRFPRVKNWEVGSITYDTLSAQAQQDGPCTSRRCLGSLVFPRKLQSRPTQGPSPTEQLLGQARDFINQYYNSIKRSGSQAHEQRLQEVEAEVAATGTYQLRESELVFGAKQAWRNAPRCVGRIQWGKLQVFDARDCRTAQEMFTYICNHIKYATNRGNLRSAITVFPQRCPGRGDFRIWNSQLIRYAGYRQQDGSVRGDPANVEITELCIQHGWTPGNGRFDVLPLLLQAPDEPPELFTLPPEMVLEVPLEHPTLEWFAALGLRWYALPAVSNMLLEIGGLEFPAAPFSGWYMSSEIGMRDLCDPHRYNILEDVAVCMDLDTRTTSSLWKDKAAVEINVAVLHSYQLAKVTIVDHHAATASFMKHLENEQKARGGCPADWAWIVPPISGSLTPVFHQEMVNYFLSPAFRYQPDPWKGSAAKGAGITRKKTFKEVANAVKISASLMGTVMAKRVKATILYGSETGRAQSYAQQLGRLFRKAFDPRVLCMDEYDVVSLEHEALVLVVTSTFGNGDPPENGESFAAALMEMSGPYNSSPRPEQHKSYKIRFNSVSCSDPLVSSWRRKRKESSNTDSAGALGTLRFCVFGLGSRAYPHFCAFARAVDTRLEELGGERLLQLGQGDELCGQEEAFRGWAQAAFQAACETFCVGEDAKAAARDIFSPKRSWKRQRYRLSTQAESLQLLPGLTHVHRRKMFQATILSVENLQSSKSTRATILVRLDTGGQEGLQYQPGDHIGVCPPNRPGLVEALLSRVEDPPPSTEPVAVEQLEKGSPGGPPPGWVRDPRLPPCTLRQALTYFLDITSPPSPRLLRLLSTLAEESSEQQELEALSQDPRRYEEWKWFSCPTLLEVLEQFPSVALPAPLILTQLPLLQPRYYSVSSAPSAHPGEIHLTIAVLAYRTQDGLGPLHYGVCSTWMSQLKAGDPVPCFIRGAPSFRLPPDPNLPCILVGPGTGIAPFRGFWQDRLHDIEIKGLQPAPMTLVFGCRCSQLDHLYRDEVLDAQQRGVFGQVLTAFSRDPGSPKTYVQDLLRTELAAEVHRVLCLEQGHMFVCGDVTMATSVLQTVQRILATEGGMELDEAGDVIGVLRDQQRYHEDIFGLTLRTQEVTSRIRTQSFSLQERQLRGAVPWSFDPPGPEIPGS
Briefly: Nitric oxide (NO) formation during oxidation of NADPH and O2, catalyzed by NOS III was detected spectrophotometrically using hemoglobin assay. Type of assay: functional. Summed up:
(§2)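 Hemoglobin assay with purified recombinant NOS I (rat brain, expressed in S. cerevisiae) or NOS III (E. coli), at 37 °C in 50 mM HEPES pH 7.4. The mix held 1 mM NADPH, 100 μM BH4, 5 mM DTT, SOD/catalase, oxyhemoglobin, 1 mM CaCl2, 10 μg/mL CaM and 500 μM substrate. Methemoglobin formation was read at 401 nm. Activity is given as percent of that with 500 μM NOHA, from three to five experiments.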

In assay [3] the target is T1, Nitric oxide synthase, inducible (Mus musculus). Briefly: (§3) Kinetic constant for NO formation during transformation of oxyhemoglobin to methemoglobin using NADPH and molecular Oxygen in the presence of (NOS II). Type of assay: functional. A digest of the protocol: (§4)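 Recombinant NOS II (E. coli-expressed, purified) assayed at 37 °C in 50 mM HEPES pH 7.4 with 1 mM NADPH, 100 μM BH4, 5 mM DTT, SOD and catalase (100 U/mL each), and 12-15 μM oxyhemoglobin. Substrate was varied from 5 μM to 2.5 mM. Enzyme level was set to keep oxyhemoglobin conversion below 30%. Kinetic constants come from the initial methemoglobin formation rate at 401 nm; three to four experiments.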

The target of assay [4] is Nitric oxide synthase 1 (Rattus norvegicus) (UniProt P29476). Kind of assay: Nitric oxide (NO) formation during oxidation of NADPH and O2, catalyzed by NOS I was detected spectrophotometrically using hemoglobin assay. In kind it is functional. Summed up: as §2
Chain of Nitric oxide synthase 1 (Rattus norvegicus) (P29476 whole entry): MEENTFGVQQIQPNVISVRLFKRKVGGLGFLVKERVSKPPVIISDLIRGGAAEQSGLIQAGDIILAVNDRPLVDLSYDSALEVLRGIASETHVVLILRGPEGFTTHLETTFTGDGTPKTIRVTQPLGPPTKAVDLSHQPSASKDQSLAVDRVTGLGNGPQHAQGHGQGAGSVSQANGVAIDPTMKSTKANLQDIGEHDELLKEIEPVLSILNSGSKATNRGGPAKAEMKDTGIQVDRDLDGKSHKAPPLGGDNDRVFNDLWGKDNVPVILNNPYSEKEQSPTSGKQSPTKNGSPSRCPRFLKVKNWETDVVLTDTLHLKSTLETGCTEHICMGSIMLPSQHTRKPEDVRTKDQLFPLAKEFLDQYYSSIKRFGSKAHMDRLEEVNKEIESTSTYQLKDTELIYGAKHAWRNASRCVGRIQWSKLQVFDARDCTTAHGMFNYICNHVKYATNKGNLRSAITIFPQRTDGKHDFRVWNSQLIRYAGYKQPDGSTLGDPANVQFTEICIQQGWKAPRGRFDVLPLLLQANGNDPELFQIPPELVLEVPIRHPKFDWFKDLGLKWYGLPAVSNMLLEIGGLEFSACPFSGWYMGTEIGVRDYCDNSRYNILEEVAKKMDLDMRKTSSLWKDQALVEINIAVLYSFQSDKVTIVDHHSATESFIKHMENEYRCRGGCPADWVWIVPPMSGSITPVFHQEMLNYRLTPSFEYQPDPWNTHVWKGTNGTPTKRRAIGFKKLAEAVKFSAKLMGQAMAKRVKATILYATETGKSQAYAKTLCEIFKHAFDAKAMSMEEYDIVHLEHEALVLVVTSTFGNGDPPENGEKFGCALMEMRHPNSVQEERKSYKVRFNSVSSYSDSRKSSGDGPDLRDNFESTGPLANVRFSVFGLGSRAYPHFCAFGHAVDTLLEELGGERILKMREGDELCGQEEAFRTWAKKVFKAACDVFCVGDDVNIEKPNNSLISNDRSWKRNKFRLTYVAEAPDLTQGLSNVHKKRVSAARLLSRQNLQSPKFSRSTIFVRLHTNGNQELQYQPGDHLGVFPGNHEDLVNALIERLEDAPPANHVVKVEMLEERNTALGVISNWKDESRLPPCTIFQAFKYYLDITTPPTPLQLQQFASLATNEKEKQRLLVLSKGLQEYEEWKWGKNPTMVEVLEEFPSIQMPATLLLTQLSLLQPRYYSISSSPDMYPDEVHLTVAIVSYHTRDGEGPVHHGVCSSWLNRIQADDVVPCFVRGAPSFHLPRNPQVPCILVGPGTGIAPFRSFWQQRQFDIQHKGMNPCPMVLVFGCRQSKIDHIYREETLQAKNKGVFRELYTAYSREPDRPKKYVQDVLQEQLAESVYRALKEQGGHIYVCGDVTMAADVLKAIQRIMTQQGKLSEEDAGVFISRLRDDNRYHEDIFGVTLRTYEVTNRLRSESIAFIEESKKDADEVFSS
Assay [5] addresses T1, Nitric oxide synthase, inducible (Mus musculus). Briefly: Nitric oxide (NO) formation during oxidation of NADPH and O2, catalyzed by NOS II was detected spectrophotometrically using hemoglobin assay. In kind it is functional. Summed up:
as §1

For assay [6] the target is unchanged. Kind of assay: Nitric oxide (NO) formation during oxidation by NADPH and O2, catalyzed by NOS II was detected spectrophotometrically using hemoglobin assay. Type of assay: functional. A digest of the protocol: as §1
Assay [7] shares this target. The assay is described as §3. Summed up:
as §4

On to `N/C(=N/c1ccc([N+](=O)[O-])cc1)NO`, for which the NOHA in assay [1] amounted to 2%. On to `Cc1ccc(NC(=N)NO)cc1`, for which the results for the NOHA in assay [2], in assay [1] and in assay [4] were < 0.2%, 17.5% and < 0.2%, respectively. The k cat in assay [3] was found to be 295 min⁻¹. In the case of `N/C(=N/c1cccc(CO)c1)NO`, the results for the NOHA in assay [2], in assay [1] and in assay [4] were < 0.2%, 6% and < 0.2%, respectively. As for `N/C(=N\O)c1ccccc1`, the NOHA in assay [1] is < 0.2%. With `N/C(=N/c1ccc(O)cc1)NO`, the NOHA is < 0.2% in assay [2], 16.5% in assay [1] and 8.5% in assay [4]. The k cat in assay [3] came to 110 min⁻¹. In the case of `N=C(NO)NCc1ccccc1`, the NOHA in assay [1] came out at 15%. With `N/C(=N/c1ccc(CC(=O)O)cc1)NO`, the NOHA in assay [1] was < 0.2%.

For `N/C(=N\O)c1ccc(Cl)cc1`, in assay [1], the NOHA is < 0.2%.

Take `CC(C(=O)O)c1ccc(NC(=N)NO)cc1` (stereo not given): in assay [1], the NOHA is < 0.2%. `COc1ccccc1/N=C(/N)NO`: the NOHA in assay [1] was 5%. Still for that read-out and setting: for `N/C(=N/c1cccc(Cl)c1)NO` the value was 5%. On the same count and under the same terms, the value for `N/C(=N/c1ccc(C(F)(F)F)cc1)NO` was 0.5%. `N=C(NO)Nc1ccccc1`: the NOHA was < 0.2% in assay [2], 20% in assay [1] and 1.5% in assay [4]. Further, in assay [3], the k cat turned out to be 130 min⁻¹. With `N/C(=N/CCCC(N)C(=O)O)NO` (stereo not given), the figures for the Activity (nM (nM of NOS)) in assay [2], in assay [5] and in assay [4] were 65, 425 and 130, respectively. For the same compound, in assay [3], the k cat amounted to 425 min⁻¹. In the case of `COc1ccc(/C=N/O)cc1`, in assay [1], the NOHA was < 0.2%. For the compound `N/C(=N/c1ccc(N)cc1)NO`, the NOHA was < 0.2% in assay [2], 8% in assay [1] and 4.5% in assay [4].

Regarding `COc1ccc(/C(C)=N/O)cc1`, the NOHA in assay [1] is < 0.2%. Take `CC(C)(C)c1ccc(NC(=N)NO)cc1`: the NOHA in assay [6] is < 0.2%. As to `O/N=C/c1ccc(Cl)cc1`, the NOHA in assay [1] was < 0.2%. Still for that read-out and setting: for `N/C(=N/c1ccccc1Cl)NO` the value was 5%; for `N/C(=N/c1ccc2c[nH]nc2c1)NO`, 2.5%.

For the compound `COc1ccc(C(=N)NO)cc1`, the NOHA in assay [1] was < 0.2%. On the same count and under the same terms, the value for `C/C(=N/c1ccc(Cl)cc1)NO` was < 0.2%. The same measure, in the same setting: for `N=C(NO)Nc1cccc(CN)c1` the value was 1.5%; for `C/C(=N\O)c1ccc(Cl)cc1`, < 0.2%; for `N/C(=N/c1cccc(C(F)(F)F)c1)NO`, 2.5%. The same measure, in the same setting: the value for `N/C(=N/c1ccc(OCC(=O)O)cc1)NO` was < 0.2%. For `N/C(=N/c1cccc(N)c1)NO`, the NOHA was 6.5% in assay [2], 3.5% in assay [1] and 2.5% in assay [4]. Turning to `COc1ccc(NC(=N)NO)cc1`, the NOHA in assay [2] is < 0.2%; in assay [1], 8%; in assay [4], 3.5%. Besides, the k cat in assay [3] is 145 min⁻¹. In the same order, the values of `N/C(=N/c1ccc(F)cc1)NO` are < 0.2%, 41%, 4.5% and 350 min⁻¹. For `N/C(=N\O)NCCc1ccccc1`, the NOHA in assay [1] was 6%. Still for that read-out and setting: the value for `N/C(=N/c1ccc(Br)cc1)NO` was 7.5%; that for `ON=C(Nc1ccccc1)Nc1ccccc1` was < 0.2%. On the same count and under the same terms, the value for `COc1ccc(N/C(C)=N/O)cc1` was < 0.2%.

In turn, `N/C(=N/c1ccsc1)NO` had an NOHA in assay [1] of 9.5%. Moreover, the k cat in assay [3] is 40 min⁻¹. For the compound `N/C(=N\O)N1CCc2ccccc2C1`, in assay [1], the NOHA was < 0.2%.

As for `N=C(NO)Nc1ccc(Cl)cc1`, the NOHA in assay [2] was < 0.2%; in assay [1], 13%; in assay [4], < 0.2%. Moreover, in assay [7], the k cat worked out at 98 min⁻¹.

For the origin of these results see ChEMBL document CHEMBL1135725, “N-Aryl N'-hydroxyguanidines, a new class of NO-donors after selective oxidation by nitric oxide synthases: structure-activity relationship” (J Med Chem, 2002).
